According to ChEMBL document CHEMBL4118097, “Selective Inhibitors of Dual Leucine Zipper Kinase (DLK, MAP3K12) with Activity in a Model of Alzheimer's Disease” (J Med Chem, 2017):

Tests used:
[1] = target: Mitogen-activated protein kinase kinase kinase 20 (Homo sapiens) (UniProt Q9NYL2); experiment: Inhibition of recombinant N-terminal full length GST-tagged human ZAK expressed in baculovirus expression system at 1 uM by FRET assay relative to control
Outline: (§1)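 Single-concentration screen at 1 μM in Life Technologies SelectScreen, across a 220-kinase panel. Z′-LYTE format measures phosphorylation of a labeled peptide by FRET. Results are reported as percent inhibition.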

[2] = target: Calcium/calmodulin-dependent protein kinase type II subunit beta (Homo sapiens) (UniProt Q13554); experiment: Inhibition of recombinant full length His-tagged human CaMK2beta expressed in baculovirus expression system at 1 uM by FRET assay relative to control
Chain of Calcium/calmodulin-dependent protein kinase type II subunit beta (Homo sapiens) (Q13554 whole entry, the tested form may be a part): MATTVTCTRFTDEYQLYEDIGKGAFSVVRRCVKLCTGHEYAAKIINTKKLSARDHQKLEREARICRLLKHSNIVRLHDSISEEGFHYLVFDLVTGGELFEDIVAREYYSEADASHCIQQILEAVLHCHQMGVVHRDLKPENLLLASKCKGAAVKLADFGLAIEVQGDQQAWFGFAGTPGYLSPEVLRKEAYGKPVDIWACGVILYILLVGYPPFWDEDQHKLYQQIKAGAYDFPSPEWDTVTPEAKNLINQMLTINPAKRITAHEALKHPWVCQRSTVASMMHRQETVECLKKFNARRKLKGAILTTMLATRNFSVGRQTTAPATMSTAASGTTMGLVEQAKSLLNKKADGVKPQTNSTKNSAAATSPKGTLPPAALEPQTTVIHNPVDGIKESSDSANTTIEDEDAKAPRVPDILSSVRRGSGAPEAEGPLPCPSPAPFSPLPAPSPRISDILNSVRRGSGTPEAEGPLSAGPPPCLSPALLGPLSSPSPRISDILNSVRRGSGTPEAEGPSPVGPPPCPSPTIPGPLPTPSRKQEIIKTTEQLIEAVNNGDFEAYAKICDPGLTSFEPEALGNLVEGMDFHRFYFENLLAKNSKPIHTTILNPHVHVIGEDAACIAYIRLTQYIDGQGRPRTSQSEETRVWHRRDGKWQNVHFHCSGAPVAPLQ

[3] = target: Receptor tyrosine-protein kinase erbB-2 (Homo sapiens) (UniProt P04626); experiment: Inhibition of recombinant His-tagged human ErbB2 cytoplasmic domain expressed in baculovirus expression system at 1 uM by FRET assay relative to control
Outline: (§2)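 Single-point screen at 1 μM compound in a 220-kinase panel run by Life Technologies (SelectScreen). Z′-LYTE format: phosphorylation of a labeled peptide substrate read by FRET. Values are reported as percent inhibition.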

[4] = target: Muscarinic acetylcholine receptor M1 (Homo sapiens) (UniProt P11229); experiment: Binding affinity to recombinant human M1 acetylcholine receptor at 10 uM relative to control
Outline: (§3)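 Broad radioligand-binding and enzyme screening panel covering 42 targets (biogenic amine and neuropeptide receptors, ion channels, neurotransmitter transporters, acetylcholinesterase). Single test concentration of 10 μM. Results expressed as binding relative to control, with a hit defined as >50% of control.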

[5] = target: BDNF/NT-3 growth factors receptor (Homo sapiens) (UniProt Q16620); experiment: Inhibition of recombinant His-tagged human TrkB cytoplasmic domain expressed in baculovirus expression system at 1 uM by FRET assay relative to control; outline: as §1
[6] = target: Serine/threonine-protein kinase TAO2 (Homo sapiens) (UniProt Q9UL54); experiment: Inhibition of recombinant GST-tagged human TAO2 catalytic domain (1 to 314 residues) expressed in baculovirus expression system at 1 uM by FRET assay relative to control; outline: as §2
[7] = target: 5-hydroxytryptamine receptor 4 (Homo sapiens) (UniProt Q13639); experiment: Binding affinity to 5HT4e receptor (unknown origin) receptor at 10 uM relative to control; outline: as §3
Chain of 5-hydroxytryptamine receptor 4 (Homo sapiens) (Q13639 whole entry, the tested form may be a part): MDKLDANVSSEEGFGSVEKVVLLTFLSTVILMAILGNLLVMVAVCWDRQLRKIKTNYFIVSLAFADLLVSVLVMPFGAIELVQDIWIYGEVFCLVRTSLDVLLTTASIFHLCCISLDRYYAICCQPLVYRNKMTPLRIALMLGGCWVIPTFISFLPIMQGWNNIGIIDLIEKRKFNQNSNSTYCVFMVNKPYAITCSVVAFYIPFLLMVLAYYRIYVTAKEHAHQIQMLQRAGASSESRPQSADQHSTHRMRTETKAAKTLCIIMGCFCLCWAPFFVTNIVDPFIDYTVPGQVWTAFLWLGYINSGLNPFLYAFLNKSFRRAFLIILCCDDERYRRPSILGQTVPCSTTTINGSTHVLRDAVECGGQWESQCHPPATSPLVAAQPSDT

[8] = target: Proto-oncogene tyrosine-protein kinase receptor Ret (Homo sapiens) (UniProt P07949); experiment: Inhibition of recombinant N-terminal GST-tagged human Ret cytoplasmic domain (658 to 1114 residues) expressed in baculovirus expression system at 1 uM by FRET assay relative to control; outline: as §1
[9] = target: Calcium/calmodulin-dependent protein kinase type II subunit alpha (Homo sapiens) (UniProt Q9UQM7); experiment: Inhibition of CamK2alpha (unknown origin) at 1 uM by FRET assay relative to control
Chain of Calcium/calmodulin-dependent protein kinase type II subunit alpha (Homo sapiens) (Q9UQM7 whole entry, the tested form may be a part): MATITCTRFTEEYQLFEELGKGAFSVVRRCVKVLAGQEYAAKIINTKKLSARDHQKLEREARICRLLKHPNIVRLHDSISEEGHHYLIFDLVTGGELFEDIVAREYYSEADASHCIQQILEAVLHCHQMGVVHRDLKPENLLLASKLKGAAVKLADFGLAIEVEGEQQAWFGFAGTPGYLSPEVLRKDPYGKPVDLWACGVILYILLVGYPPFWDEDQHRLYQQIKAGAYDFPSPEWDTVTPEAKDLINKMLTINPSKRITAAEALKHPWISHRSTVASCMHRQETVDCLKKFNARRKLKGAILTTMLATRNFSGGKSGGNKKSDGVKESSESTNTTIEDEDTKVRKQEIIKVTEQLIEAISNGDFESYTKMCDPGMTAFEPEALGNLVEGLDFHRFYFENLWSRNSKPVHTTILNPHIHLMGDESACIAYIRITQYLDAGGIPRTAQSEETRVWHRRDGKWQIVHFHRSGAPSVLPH

[10] = target: Tyrosine-protein kinase CSK (Homo sapiens) (UniProt P41240); experiment: Inhibition of full length recombinant His-tagged human CSK cytoplasmic domain expressed in Escherichia coli at 1 uM by FRET assay relative to control
Chain of Tyrosine-protein kinase CSK (Homo sapiens) (P41240 2-450 limits assumed): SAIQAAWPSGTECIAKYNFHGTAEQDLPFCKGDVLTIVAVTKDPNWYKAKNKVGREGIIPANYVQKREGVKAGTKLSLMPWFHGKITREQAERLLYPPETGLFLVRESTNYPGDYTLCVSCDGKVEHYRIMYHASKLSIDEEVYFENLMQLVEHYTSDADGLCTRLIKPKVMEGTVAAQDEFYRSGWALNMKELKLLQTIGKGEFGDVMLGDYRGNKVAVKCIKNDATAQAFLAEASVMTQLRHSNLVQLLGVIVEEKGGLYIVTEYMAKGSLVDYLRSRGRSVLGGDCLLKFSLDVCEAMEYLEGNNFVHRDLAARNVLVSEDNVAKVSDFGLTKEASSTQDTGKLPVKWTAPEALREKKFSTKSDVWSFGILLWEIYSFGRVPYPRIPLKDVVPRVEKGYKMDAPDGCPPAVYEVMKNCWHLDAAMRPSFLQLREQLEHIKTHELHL

[11] = target: Beta-adrenergic receptor kinase 1 (Homo sapiens) (UniProt P25098); experiment: Inhibition of recombinant full length His-tagged human GRK2 expressed in baculovirus expression system at 1 uM by FRET relative to control
[12] = target: Epidermal growth factor receptor (Homo sapiens) (UniProt P00533); experiment: Inhibition of recombinant GST-tagged human EGFR cytoplasmic domain (668 to 1210 residues) expressed in baculovirus expression system at 1 uM by FRET assay relative to control
Outline: (§4)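 Part of a 220-kinase panel run at a single concentration of 1 μM. Z′-LYTE format: phosphorylation of a labelled peptide read by FRET. Values reported as percent inhibition.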

[13] = target: Gamma-aminobutyric acid type B receptor subunit 1 (Homo sapiens) (UniProt Q9UBS5); experiment: Binding affinity to GABA-B1b (unknown origin) at 10 uM relative to control; outline: as §3
[14] = target: Mitogen-activated protein kinase kinase kinase 9 (Homo sapiens, UniProt P80192); experiment: Inhibition of recombinant human GST-tagged MLK1 expressed in baculovirus at 1 uM by FRET assay relative to control
[15] = target: Dual specificity protein kinase CLK2 (Homo sapiens) (UniProt P49760); experiment: Inhibition of recombinant GST-tagged human CLK2 catalytic domain(137 to 498 residues)expressed in baculovirus expression system at 1 uM by FRET assay relative to control
[16] = test system: Epidermal growth factor receptor (Homo sapiens), P00533 [L858R,T790M]; experiment: Inhibition of recombinant GST-tagged human EGFR cytoplasmic domain (668 to 1210 residues) T790M/L858R double mutant expressed in baculovirus expression system at 1 uM by FRET assay relative to control; outline: as §4
[17] = target: Mitogen-activated protein kinase 8 (Homo sapiens, UniProt P45983); experiment: Inhibition of recombinant full length His-tagged human JNK1alpha1 expressed in baculovirus expression system at 1 uM by FRET assay relative to control
Chain of Mitogen-activated protein kinase 8 (P45983 whole entry, the tested form may be a part): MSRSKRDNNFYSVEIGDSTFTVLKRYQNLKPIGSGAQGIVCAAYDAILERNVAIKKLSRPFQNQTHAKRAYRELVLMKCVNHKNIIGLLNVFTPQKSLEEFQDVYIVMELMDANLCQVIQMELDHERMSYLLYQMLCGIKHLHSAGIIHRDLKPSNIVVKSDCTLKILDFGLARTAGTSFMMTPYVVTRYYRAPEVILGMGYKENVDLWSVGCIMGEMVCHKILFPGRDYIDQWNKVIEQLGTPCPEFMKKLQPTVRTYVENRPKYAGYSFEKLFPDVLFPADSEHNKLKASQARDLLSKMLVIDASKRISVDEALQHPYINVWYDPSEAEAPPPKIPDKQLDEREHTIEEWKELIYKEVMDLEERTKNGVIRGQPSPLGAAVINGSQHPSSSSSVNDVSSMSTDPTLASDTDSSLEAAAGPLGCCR

[18] = target: Receptor-type tyrosine-protein kinase FLT3 (Homo sapiens) (UniProt P36888); experiment: Inhibition of recombinant His-tagged human FLT3 cytoplasmic domain expressed in baculovirus expression system at 1 uM by FRET assay relative to control; outline: as §2
Homo sapiens = species on record: Homo sapiens; experiment: Binding affinity to KATP (unknown origin) receptor at 10 uM relative to control; outline: as §3
[19] = target: Fibroblast growth factor receptor 3 (Homo sapiens) (UniProt P22607); experiment: Inhibition of recombinant His-tagged FGFR3 human cytoplasmic domain expressed in baculovirus expression system at 1 uM by FRET assay relative to control; outline: as §2
Chain of Fibroblast growth factor receptor 3 (Homo sapiens) (P22607 23-806 limits assumed): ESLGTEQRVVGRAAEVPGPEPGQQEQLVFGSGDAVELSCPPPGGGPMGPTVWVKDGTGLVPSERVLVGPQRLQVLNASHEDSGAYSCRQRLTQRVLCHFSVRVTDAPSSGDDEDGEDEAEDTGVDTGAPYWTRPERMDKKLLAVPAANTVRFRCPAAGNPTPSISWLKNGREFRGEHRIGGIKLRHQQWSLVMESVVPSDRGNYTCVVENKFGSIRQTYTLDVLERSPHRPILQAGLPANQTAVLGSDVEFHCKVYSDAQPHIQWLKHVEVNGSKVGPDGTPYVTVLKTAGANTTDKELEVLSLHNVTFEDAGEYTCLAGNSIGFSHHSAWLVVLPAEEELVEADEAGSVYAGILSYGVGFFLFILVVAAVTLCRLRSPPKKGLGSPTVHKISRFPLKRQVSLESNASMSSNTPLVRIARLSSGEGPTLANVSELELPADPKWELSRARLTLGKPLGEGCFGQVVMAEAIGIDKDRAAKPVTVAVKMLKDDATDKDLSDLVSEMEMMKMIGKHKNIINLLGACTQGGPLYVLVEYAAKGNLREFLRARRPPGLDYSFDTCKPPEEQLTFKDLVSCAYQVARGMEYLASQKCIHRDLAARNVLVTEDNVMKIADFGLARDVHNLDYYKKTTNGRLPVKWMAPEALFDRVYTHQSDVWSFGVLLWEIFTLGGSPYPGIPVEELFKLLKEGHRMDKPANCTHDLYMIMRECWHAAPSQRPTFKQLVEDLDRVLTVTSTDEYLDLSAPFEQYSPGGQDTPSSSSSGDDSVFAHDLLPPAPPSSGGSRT

[20] = target: Mitogen-activated protein kinase 9 (Homo sapiens, UniProt P45984); experiment: Inhibition of recombinant full length His-tagged human JNK2 ([…]) expressed in baculovirus expression system at 1 uM by FRET assay relative to control
Chain of Mitogen-activated protein kinase 9 (P45984 whole entry, looked up, the tested form may be a part): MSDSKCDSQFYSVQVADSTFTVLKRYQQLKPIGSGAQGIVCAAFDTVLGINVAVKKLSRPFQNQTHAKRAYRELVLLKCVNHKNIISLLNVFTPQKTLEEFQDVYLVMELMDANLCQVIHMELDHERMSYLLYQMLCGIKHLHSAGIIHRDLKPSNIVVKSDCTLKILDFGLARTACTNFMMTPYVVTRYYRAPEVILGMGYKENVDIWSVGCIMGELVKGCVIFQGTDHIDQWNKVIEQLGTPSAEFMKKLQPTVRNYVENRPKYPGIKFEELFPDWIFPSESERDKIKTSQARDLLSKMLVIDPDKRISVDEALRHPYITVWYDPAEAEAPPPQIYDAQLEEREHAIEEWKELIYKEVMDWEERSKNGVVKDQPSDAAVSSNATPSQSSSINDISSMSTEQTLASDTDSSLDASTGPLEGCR

[21] = target: Tyrosine-protein kinase Srms (Homo sapiens) (UniProt Q9H3Y6); experiment: Inhibition of recombinant full length GST-tagged human Srm cytoplasmic domain expressed in baculovirus expression system at 1 uM by FRET assay relative to control; outline: as §4
Chain of Tyrosine-protein kinase Srms (Homo sapiens) (Q9H3Y6 whole entry, the tested form may be a part): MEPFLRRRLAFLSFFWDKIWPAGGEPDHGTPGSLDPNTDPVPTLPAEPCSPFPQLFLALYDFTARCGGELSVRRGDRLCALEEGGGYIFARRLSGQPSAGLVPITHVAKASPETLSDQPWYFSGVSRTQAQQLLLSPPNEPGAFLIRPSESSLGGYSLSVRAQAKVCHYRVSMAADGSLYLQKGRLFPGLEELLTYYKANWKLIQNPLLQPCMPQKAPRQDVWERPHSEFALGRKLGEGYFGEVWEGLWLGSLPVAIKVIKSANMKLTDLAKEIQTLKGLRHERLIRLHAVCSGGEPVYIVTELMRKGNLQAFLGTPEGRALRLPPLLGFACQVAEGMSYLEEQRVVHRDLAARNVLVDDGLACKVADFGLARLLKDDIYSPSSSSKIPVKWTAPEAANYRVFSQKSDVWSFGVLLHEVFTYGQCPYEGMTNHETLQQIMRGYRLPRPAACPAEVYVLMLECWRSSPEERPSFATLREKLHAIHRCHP

[22] = target: Ribosomal protein S6 kinase (Homo sapiens) (UniProt P51812+Q9UBS0+O75676+Q15349+O75582+P23443+Q9UK32+Q15418); experiment: Inhibition of recombinant GST-tagged human p70S6K catalytic domain expressed in baculovirus expression system at 1 uM by FRET assay relative to control; outline: as §2
[23] = target: Ephrin type-B receptor 3 (Homo sapiens) (UniProt P54753); experiment: Inhibition of recombinant GST-tagged human EphB3 cytoplasmic domain expressed in baculovirus expression system at 1 uM by FRET assay relative to control; outline: as §2
[24] = target: High affinity nerve growth factor receptor (Homo sapiens, UniProt P04629); experiment: Inhibition of recombinant His-tagged human TrkA cytoplasmic domain (441 to 796 residues) expressed in baculovirus expression system by FRET assay
[25] = target: Tyrosine-protein kinase FRK (Homo sapiens) (UniProt P42685); experiment: Inhibition of recombinant full length GST-tagged human FRK cytoplasmoic domain expressed in baculovirus expression system at 1 uM by FRET assay relative to control; outline: as §1

Chain of Mitogen-activated protein kinase kinase kinase 20 (Homo sapiens) (Q9NYL2 2-800 limits assumed): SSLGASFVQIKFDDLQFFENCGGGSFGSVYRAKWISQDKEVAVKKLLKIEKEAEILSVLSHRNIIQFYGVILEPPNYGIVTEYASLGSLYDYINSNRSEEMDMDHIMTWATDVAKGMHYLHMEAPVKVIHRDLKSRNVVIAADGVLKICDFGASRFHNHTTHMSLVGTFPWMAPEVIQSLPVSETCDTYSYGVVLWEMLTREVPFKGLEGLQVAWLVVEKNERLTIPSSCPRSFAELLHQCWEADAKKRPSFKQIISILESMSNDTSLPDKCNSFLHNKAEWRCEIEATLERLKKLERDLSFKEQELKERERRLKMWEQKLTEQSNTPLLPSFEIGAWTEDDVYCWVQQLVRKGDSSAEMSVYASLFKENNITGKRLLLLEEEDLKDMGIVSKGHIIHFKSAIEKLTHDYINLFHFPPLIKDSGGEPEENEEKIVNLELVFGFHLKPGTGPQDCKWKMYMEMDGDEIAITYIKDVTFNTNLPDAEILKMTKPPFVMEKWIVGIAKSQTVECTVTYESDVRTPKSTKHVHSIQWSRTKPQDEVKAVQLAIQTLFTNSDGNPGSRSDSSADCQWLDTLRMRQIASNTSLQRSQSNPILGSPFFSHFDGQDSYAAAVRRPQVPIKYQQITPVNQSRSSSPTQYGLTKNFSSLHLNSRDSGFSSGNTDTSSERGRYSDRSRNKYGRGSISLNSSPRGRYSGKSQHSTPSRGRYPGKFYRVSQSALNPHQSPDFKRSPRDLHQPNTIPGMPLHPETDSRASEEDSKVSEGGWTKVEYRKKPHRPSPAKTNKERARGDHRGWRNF

SMILES	inhibition [1]	inhibition [2]	inhibition [3]	Activity [4]	inhibition [5]	inhibition [6]	Activity [7]	inhibition [8]	inhibition [9]	inhibition [10]	inhibition [11]	inhibition [12]	Activity [13]	inhibition [14]	inhibition [15]	inhibition [16]	inhibition [17]	inhibition [18]	Activity (Homo sapiens)	inhibition [19]	further results
CC(C)n1nc(-c2cnc(N)c(OC(F)(F)F)c2)cc1[C@H]1[C@@H]2CN(C3COC3)C[C@@H]21	2.5%	10.6%	-0.8%	> 50%	44.3%	0.6%	> 50%	9.1%	2.4%	6.8%	-2.5%	-2%	> 50%	-7.2%	17.6%	9.8%	9.1%	52.5%	> 50%	-1.8%	inhibition [20]: 4.4%; inhibition [21]: -2.5%; inhibition [22]: 4.5%; inhibition [23]: 4.6%; IC50 [24]: 1550 nM; inhibition [25]: 14.4%
Nc1ncc(-c2cc([C@H]3[C@@H]4CN(C5COC5)C[C@@H]43)n(CC3CC3)n2)cc1C(F)(F)F	1.4%	1.6%	-5.4%	> 50%	38.8%	-3.9%	> 50%	17.7%	0.6%	14.8%	2.1%	-1.1%	> 50%	28.5%	0.3%	8.2%	1.5%	66.5%	> 50%	-9.3%	inhibition [20]: 0.6%; inhibition [21]: 4%; inhibition [22]: 6.9%; inhibition [23]: 10%; IC50 [24]: 383 nM; inhibition [25]: 19.7%
